Measured values as given in ChEMBL document CHEMBL3769320, “Cell Penetrant Inhibitors of the KDM4 and KDM5 Families of Histone Lysine Demethylases. 2. Pyrido[3,4-d]pyrimidin-4(3H)-one Derivatives” (J Med Chem, 2016).

Columns and labels:
[1] = target: T1, Lysine-specific demethylase 4C (Homo sapiens, UniProt Q9H3R0); experiment: Inhibition of N-terminal his-tagged human KDM4C expressed in Escherichia coli BL21(DE3) using trimethylated peptide substrate by RFMS assay
T1 sequence (Q9H3R0 whole entry): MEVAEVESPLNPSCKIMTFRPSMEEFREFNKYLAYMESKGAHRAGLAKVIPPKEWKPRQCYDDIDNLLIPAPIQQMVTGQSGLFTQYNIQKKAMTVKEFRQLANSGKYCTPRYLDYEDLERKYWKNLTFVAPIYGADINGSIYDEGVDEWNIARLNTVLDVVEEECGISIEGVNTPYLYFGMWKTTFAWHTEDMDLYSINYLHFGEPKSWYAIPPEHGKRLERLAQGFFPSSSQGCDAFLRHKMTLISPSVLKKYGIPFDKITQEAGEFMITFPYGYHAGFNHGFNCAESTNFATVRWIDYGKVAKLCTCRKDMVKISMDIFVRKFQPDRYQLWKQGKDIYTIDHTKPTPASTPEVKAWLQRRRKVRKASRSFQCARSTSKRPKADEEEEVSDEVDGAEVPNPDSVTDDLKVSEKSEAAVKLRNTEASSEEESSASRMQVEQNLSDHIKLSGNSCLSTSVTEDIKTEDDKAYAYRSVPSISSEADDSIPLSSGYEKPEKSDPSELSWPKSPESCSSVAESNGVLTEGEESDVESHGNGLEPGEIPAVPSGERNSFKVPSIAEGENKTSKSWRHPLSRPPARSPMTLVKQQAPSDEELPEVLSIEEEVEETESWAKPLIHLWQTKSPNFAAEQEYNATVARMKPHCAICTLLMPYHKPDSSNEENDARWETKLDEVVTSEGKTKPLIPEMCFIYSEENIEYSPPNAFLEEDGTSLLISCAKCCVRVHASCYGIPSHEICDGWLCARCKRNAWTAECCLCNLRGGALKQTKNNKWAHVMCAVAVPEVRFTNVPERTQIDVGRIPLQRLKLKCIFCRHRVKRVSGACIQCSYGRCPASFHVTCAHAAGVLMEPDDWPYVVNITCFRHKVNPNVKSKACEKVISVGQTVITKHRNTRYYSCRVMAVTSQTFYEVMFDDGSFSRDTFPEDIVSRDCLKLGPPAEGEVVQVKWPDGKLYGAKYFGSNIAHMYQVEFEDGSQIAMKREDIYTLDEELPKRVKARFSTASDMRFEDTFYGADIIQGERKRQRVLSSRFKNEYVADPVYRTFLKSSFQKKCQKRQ

[2] = Dissociation constant, pKa of the compound; format: physicochemical
[3] = target: T1, Lysine-specific demethylase 4C; experiment: Inhibition of N-terminal his-tagged full-length human KDM4C transfected in U2OS cells assessed as inhibition of H3K9Me3 demethylation for 24 hrs; format: cell-based
[4] = target: Lysine-specific demethylase 6B (Homo sapiens, UniProt O15054); experiment: Inhibition of KDM6B (unknown origin) by RFMS assay
[5] = target: T2, Lysine-specific demethylase 4E (Homo sapiens, UniProt B2RXH2); experiment: Inhibition of KDM4E (unknown origin) by RFMS assay
T2 sequence (B2RXH2 whole entry): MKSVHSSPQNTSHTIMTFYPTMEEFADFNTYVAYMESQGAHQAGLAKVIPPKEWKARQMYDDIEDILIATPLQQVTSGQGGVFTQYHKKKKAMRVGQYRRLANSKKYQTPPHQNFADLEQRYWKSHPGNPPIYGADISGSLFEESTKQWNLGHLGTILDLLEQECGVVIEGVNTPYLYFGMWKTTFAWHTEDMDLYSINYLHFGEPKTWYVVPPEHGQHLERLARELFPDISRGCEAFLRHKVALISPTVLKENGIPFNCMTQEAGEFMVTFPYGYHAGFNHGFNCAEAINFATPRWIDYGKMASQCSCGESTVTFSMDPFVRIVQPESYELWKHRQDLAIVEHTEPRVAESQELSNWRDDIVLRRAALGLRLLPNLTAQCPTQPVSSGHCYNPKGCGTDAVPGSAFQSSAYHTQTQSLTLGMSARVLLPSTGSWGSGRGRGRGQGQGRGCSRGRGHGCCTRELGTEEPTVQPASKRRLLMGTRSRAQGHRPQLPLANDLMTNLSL

[6] = physchem; conditions: buffer, pH 7.4
[7] = target: T3, Lysine-specific demethylase 4D (Homo sapiens, UniProt Q6B0I6); experiment: Inhibition of KDM4D (unknown origin) by RFMS assay
T3 sequence (Q6B0I6 whole entry): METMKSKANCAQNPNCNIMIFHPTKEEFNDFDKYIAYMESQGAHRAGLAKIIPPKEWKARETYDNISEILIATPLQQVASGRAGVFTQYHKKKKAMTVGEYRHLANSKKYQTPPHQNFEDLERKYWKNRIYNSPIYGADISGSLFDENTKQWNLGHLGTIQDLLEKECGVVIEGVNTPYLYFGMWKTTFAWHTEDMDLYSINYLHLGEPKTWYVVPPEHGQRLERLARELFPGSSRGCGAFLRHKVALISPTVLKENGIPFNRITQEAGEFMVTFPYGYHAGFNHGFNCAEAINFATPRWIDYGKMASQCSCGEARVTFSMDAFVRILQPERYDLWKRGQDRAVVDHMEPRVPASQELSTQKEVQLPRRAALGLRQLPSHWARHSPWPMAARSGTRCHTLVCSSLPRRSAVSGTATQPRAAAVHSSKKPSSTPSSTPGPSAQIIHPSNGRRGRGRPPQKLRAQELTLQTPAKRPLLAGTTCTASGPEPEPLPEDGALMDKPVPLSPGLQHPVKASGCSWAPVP

[8] = target: Prolyl hydroxylase EGLN3 (Homo sapiens, UniProt Q9H6Z9); experiment: Inhibition of full-length EGLN3 (unknown origin) expressed in Escherichia coli BL21(DE3) cells by HTRF assay
[9] = target: T4, Lysine-specific demethylase 4A (Homo sapiens, UniProt O75164); experiment: Inhibition of KDM4A (unknown origin) by RFMS assay
T4 sequence (O75164 whole entry): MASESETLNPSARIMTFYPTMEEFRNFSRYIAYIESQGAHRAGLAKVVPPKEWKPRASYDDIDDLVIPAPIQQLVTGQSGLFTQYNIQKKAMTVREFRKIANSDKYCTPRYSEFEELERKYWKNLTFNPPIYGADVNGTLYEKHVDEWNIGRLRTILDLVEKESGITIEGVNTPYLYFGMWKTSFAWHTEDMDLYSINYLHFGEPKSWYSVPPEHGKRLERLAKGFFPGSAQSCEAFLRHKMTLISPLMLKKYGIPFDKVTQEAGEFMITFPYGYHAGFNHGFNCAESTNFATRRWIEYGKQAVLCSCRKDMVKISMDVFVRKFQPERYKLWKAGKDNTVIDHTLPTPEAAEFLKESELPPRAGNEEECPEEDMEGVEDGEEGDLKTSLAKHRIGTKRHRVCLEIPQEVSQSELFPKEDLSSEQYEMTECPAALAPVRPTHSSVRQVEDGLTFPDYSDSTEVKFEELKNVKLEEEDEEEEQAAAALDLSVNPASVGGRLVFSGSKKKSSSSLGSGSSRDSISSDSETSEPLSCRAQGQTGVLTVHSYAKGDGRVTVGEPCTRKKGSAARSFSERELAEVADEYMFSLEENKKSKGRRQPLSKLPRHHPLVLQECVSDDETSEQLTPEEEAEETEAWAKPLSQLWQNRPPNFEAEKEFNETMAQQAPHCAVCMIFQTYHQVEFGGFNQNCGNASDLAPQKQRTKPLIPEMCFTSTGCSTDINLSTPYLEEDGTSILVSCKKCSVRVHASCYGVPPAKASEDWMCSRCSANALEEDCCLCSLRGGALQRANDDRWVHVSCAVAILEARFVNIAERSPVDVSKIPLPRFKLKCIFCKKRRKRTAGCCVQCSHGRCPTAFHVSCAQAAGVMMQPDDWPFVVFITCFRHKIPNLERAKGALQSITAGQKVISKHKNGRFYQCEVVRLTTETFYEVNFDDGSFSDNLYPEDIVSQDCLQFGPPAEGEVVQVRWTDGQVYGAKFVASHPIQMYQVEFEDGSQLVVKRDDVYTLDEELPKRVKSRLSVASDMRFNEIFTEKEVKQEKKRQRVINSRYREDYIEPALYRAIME

[10] = target: T5, Lysine-specific demethylase 5C (Homo sapiens, UniProt P41229); experiment: Inhibition of KDM5C catalytic domain (1 -764 aa) (unknown origin) expressed in Sf9 cells using H3K4Me3 peptide as substrate by RFMS assay
[11] = target: T1, Lysine-specific demethylase 4C; experiment: Inhibition of N-terminal HALO-tagged full-length human KDM4C transfected in U2OS cells assessed as inhibition of H3K9Me3 demethylation for 24 hrs
[12] = target: T5, Lysine-specific demethylase 5C; experiment: Inhibition of human KDM5C transfected in U2OS cells assessed as inhibition of […] demethylation for 24 hrs; format: cell-based; conditions: read-out: pIC50 (converted)
In short: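 High-content cell imaging assay in U2OS cells overexpressing KDM5C, the same cell type as the KDM4C cellular mechanistic assay. Cellular potency reported as pIC50.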

T5 sequence (P41229 whole entry, the tested form may be a part): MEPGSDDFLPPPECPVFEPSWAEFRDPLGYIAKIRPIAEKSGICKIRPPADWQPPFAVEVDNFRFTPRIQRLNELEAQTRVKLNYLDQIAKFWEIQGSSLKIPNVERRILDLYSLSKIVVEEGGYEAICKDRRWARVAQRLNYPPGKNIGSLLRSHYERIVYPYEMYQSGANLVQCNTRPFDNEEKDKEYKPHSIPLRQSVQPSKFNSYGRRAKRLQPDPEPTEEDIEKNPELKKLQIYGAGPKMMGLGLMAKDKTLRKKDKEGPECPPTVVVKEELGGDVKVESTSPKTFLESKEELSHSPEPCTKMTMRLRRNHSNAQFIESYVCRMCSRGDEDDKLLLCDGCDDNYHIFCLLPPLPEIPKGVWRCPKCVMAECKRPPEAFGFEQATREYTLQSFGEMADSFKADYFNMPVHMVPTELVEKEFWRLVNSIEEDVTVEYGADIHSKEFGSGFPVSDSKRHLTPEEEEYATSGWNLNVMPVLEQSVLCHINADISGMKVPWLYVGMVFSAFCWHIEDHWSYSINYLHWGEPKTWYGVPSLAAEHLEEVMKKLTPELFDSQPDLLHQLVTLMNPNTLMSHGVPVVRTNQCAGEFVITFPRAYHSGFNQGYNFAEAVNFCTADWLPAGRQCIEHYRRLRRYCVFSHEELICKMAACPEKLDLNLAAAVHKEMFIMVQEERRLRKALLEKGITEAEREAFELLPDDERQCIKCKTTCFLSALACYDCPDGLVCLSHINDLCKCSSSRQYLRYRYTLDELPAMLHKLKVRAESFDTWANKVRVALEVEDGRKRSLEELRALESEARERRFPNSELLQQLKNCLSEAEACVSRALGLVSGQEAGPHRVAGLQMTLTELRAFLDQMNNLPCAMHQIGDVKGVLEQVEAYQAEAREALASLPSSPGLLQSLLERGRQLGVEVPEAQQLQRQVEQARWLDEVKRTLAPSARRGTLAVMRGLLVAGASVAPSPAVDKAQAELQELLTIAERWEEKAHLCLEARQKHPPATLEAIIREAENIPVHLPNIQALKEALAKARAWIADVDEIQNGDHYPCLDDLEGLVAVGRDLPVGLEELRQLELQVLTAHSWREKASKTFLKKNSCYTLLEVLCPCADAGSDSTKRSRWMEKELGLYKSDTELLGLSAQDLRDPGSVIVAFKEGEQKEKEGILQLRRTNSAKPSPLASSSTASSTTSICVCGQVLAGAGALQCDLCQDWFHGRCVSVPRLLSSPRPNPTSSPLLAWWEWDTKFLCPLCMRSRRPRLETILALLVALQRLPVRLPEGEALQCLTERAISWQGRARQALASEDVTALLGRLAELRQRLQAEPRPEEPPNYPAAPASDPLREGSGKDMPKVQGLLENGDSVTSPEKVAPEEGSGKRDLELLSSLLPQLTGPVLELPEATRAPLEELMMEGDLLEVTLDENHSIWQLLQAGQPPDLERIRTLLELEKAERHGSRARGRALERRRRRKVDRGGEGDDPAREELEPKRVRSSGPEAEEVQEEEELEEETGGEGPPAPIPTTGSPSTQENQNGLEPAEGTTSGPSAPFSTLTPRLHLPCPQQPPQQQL
Sequence of Lysine-specific demethylase 6B (O15054 whole entry): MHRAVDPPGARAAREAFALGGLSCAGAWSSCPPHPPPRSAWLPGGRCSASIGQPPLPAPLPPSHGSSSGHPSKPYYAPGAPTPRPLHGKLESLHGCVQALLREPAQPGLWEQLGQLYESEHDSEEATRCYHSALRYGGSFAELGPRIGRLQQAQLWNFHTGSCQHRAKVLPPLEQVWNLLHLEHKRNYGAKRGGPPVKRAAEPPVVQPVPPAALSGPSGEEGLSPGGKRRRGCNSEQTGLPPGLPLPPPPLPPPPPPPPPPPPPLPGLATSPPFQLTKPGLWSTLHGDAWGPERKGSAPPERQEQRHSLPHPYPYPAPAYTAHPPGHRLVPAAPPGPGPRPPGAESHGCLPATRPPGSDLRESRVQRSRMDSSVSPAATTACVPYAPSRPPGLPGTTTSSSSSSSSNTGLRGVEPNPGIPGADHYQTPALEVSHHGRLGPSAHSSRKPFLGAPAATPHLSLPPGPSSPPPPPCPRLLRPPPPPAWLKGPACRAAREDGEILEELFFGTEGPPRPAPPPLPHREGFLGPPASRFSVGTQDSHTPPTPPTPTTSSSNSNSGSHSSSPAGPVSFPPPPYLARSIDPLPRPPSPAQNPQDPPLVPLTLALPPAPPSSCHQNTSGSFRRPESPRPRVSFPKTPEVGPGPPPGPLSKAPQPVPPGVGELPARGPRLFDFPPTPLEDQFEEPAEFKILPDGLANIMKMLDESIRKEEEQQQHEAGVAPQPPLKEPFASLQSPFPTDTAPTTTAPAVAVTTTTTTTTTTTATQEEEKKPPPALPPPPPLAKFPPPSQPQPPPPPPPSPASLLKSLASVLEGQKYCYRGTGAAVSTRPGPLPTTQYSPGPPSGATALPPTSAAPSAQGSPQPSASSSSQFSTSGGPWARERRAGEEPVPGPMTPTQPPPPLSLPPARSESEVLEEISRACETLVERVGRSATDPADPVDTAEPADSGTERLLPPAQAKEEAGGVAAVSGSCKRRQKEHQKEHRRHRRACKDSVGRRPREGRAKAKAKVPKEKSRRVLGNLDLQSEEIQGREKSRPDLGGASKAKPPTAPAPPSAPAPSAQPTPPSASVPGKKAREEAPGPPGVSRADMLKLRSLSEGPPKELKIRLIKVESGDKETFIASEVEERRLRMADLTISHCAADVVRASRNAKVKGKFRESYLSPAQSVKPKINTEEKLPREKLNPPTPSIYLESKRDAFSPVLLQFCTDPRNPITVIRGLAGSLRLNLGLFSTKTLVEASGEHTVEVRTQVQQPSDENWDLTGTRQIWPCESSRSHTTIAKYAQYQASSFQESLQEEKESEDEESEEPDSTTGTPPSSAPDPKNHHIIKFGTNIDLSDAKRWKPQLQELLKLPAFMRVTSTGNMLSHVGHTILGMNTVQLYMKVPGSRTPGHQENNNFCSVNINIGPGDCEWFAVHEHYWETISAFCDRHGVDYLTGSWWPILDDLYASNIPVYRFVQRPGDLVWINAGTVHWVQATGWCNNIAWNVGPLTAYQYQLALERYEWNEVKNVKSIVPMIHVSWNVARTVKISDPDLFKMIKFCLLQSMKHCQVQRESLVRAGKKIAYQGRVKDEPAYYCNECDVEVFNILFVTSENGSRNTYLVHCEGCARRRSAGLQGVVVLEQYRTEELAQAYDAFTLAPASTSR
Sequence of Prolyl hydroxylase EGLN3 (Q9H6Z9 whole entry): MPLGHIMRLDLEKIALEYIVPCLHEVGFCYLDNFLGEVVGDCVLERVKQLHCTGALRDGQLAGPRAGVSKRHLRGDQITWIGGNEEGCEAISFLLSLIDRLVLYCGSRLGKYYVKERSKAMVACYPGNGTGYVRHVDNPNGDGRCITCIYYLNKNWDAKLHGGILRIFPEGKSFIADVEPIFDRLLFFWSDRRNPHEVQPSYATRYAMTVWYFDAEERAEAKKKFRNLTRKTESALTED

Row | IC50 [1] | pKa [2] | IC50 [3] | IC50 [4] | IC50 [5] | logD [6] | IC50 [7] | IC50 [8] | IC50 [9] | IC50 [10] | IC50 [11] | IC50 [12] | SMILES
1 | 12600 nM | 8.8 | – | – | – | – | – | – | – | – | – | – | CCCc1nc2cnccc2c(=O)[nH]1
2 | 3160 nM | 8.6 | – | – | – | – | – | – | – | – | – | – | CCNc1nc2cnccc2c(=O)[nH]1
3 | 794 nM | 6.8 | > 100 µM | – | – | – | – | – | – | – | – | – | CCSc1nc2cnccc2c(=O)[nH]1
4 | 1000 nM | 7.5 | 63.1 µM | – | – | – | – | – | – | – | – | – | CCOc1nc2cnccc2c(=O)[nH]1
5 | 501 nM | – | 5.01 µM | > 100 µM | 501 nM | 1.8 | 398 nM | > 100 µM | 631 nM | 63.1 nM | 2000 nM | 3.98 µM | O=c1[nH]c(Oc2cnn(Cc3ccccc3)c2)nc2cnccc12
